# In the library only some 1.4% were active in any assay of this set; here they are far more common.
# A3G deaminase: APOBEC3G DNA deaminase inhibitors, primary screen, biochemical, fluorescence, single-stranded DNA substrate, uHTS. recombinant A3G, ssDNA deamination FAM/TAMRA fluorescence. inhibition, % at 20 µM. 0.28% of 330,000 active. AID 493012, 2011;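 active = inhibition of at least 40% at 20 µM, with no more than 30% in the related APOBEC3A deaminase screen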;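 note: plate controls were DMSO wells with A3G for no effect and wells lacking A3G enzyme for full effect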
# Target sequence (Q9HC16 whole entry, looked up): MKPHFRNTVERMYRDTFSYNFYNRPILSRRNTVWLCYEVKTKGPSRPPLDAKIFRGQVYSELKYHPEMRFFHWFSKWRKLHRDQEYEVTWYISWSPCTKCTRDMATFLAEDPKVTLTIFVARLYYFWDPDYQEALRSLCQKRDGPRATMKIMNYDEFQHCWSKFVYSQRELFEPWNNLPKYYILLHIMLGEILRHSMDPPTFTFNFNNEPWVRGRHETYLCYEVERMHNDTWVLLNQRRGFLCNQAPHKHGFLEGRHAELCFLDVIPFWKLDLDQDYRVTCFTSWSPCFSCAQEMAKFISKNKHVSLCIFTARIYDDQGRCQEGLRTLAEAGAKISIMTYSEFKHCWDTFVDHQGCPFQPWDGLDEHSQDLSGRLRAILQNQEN
# APJ ag: agonists of human apelin receptor APJ, primary screen, CHO-K1 cells, PathHunter beta-arrestin, luminescence; P35414; 0% DMSO wells, 100% apelin; activation, % at 20 µM; 0.11% of 330,000 active; AID 2520, 2010;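 active = activation more than six SD over the plate average, tested at 20 µM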;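 note: 0% = DMSO alone and 100% = apelin-13 at 10 nM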
#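 system = engineered CHO-K1 APJ arrestin reporter cells | input = 1000 cells per well | timing = overnight seeding, 90 min compound at 25 °C, 1 h detection | measured by = enzyme-fragment complementation luminescence | read-out = beta-arrestin recruitment to APJ as agonist activity, luminescent signal | control set = negative DMSO alone, positive Apelin-13 at 10 nM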
# APJ antag: antagonists of human apelin receptor APJ, primary screen, CHO-K1 cells, beta-arrestin complementation, luminescence. 0.32% of 330,000 active. P35414. inhibition, % at 20 µM;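 active = inhibition above about 40% at 20 µM, limit read from the data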;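 note: cells challenged with 10 nM apelin-13 agonist together with compound; plate controls were apelin-13 plus DMSO wells for no effect and DMSO wells lacking apelin-13 for full effect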
# CXCR6 block: CXCR6 receptor inhibitors, primary screen, cell-based, beta-arrestin, luminescence, CHO-K1 PathHunter, 1536-well. inhibition, % at 20 µM. 0.36% of 360,000 active; in the data active = inhibition above about 34%, passing the limit was not always enough;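 note: antagonist mode with CXCL16 agonist at 10 nM final; 0% = 10 nM CXCL16 with DMSO and 100% = unstimulated wells without agonist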
# CCR6 antag: CCR6 receptor antagonists, primary screen, cell-based, CHO-K1, luminescence, beta-arrestin, uHTS. 0.49% of 340,000 active. inhibition, % at 20 µM. C-C chemokine receptor type 6 (Homo sapiens), P51684. CHO-K1 CCR6 PathHunter beta-arrestin, CCL20-stimulated;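 active = compounds whose inhibition of the agonist-driven luminescence signal at 20 µM reaches about 50%, limit read from the data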;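 note: cells stimulated with CCL20 at 14 nM final; plate controls were DMSO with CCL20 for no effect and DMSO without agonist for full effect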
# A3A deaminase: APOBEC3A ssDNA deaminase inhibitors, primary screen, selectivity assay for APOBEC3G inhibitor project, biochemical, FAM/TAMRA oligo cleavage fluorescence; DNA dC->dU-editing enzyme APOBEC-3A (Homo sapiens), P31941; recombinant A3A, FAM/TAMRA ssDNA deamination fluorescence; inhibition, % at 20 µM; 0.41% of 330,000 active;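 active = at least 40% inhibition at 20 µM here, with at most 30% in a related deaminase screen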;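 note: plate controls were A3A with DMSO for no effect and wells lacking A3A enzyme for full effect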
# Target sequence (P31941 whole entry, looked up): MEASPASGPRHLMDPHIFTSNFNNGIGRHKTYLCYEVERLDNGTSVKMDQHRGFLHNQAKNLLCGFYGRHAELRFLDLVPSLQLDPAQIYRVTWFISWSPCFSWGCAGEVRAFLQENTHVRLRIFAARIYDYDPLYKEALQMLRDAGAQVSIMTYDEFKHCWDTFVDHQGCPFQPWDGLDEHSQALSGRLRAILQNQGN
# APOBEC3G confirm: APOBEC3G deaminase inhibitor retest, confirmation, biochemical, fluorescence, single-stranded DNA substrate, single concentration; shares compounds with A3G deaminase; recombinant A3G ssDNA deaminase, UDG/FAM-TAMRA fluorescence; inhibition, % at 20 µM; 72% of 890 active;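 active = inhibition reaching a set limit in any replicate at 20 µM, the limit being 80% of the first screen's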
# UDG ctr A3G: E. coli UDG inhibitors, confirmation, counter-screen for APOBEC3G inhibitor project, biochemical, single concentration, fluorescence, FAM/TAMRA oligo. shares compounds with A3G deaminase. 710 tested, under 10 active. AID 504715, 2011. UDG counterscreen. inhibition, % at 20 µM;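 active = compounds giving 40% or more inhibition at 20 µM in any one of the three replicates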;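 note: plate controls were DMSO wells with UDG and oligo for no effect and DMSO wells lacking both for full effect; inhibitors lower the FAM signal released by uracil excision and alkaline cleavage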
# Active calls of the source: *; . = no result shown.
SMILES,A3G deaminase,APJ ag,APJ antag,CXCR6 block,CCR6 antag,A3A deaminase,APOBEC3G confirm,UDG ctr A3G
COc1cc(OC)c2ccc(=O)oc2c1C(CCN1CCOCC1)c1ccc2c(c1)OCO2 (stereo unspecified),1,.,.,8,15,2,.,.
COC(=O)CCC(=O)N1CCC(Oc2cccc(C(=O)NCc3ccccn3)c2)CC1,.,.,.,-5,.,.,.,.
NC(=O)CC[C@H](NC(=O)c1ccc(F)cc1)C(=O)N1CCN(Cc2ccc3c(c2)OCO3)CC1,-3,-2,6,-9,-3,-1,.,.
CSS(=O)(=O)c1cccc2cccnc12,78*,-2,3,-4,5,1,77*,0
COc1ccc(NC(=O)CN(C)C(=O)c2cccc(S(=O)(=O)N3CCN(Cc4ccccc4)CC3)c2)cc1,-3,14,-5,-2,5,0,.,.
Cc1ccc(C(C)NC(=O)c2c(C)noc2C)cc1C (stereo unspecified),-2,0,16,1,-10,-2,.,.
S=C(Nc1ccc(Oc2ccccc2)cc1)Nc1cccnc1,2,-1,-2,0,13,-4,.,.
N#C/C(=C/c1cn(CC(=O)O)c2ccccc12)C(=O)Nc1ccccc1,9,-6,9,2,9,2,.,.
N#Cc1cc([N+](=O)[O-])ccc1NC(=O)COC(=O)C1CCC(=O)N1 (stereo unspecified),2,0,-6,1,-8,1,.,.
O=C(CCCSc1ccc(Cl)cc1)Nc1cc(S(=O)(=O)N2CCOCC2)ccc1O,51*,-1,-3,-10,-7,-3,73*,1
Cc1csc(SCC(=O)Nc2sc3c(c2C#N)CCC3)n1,42*,3,-3,-3,-10,6,7,.
Cc1ccccc1CN1CCC(N2CCC(C(=O)NCC3CCCO3)CC2)CC1 (stereo unspecified),-7,-7,8,2,8,0,.,.
S=c1[nH]nc(-c2ccccn2)n1/N=C/c1cccc2ccccc12,66*,0,-9,-8,8,-3,70*,-3
CCOCCCn1c(-c2ccc(Cl)cc2)n[nH]c1=S,53*,-5,-2,-1,7,0,62*,-3
COc1cccc(/C=N/n2c(-c3cc(C)[nH]n3)n[nH]c2=S)c1O,53*,-3,1,7,23,-4,85*,6
CCN(CC)c1ccc(NC(=O)c2ccccc2Br)cc1S(=O)(=O)Nc1ccccc1OC,34,-7,13,7,10,6,.,.
COC(=O)C1=C(C)N(Cc2ccccc2)C(=S)N[C@H]1c1ccc(Br)cc1,-6,-1,8,4,20,2,.,.
C=CCNc1sc(C(=O)c2ccccc2)c(N)c1C#N,-6,-2,25,1,-2,-5,.,.
CSc1ncnc2c1ncn2CCCN1CCN(c2ccccn2)CC1,.,.,.,6,.,.,.,.
Cc1ccc(NNC(=O)c2ccno2)cc1C,42*,-18,38,10,26,-4,39*,-3
N#Cc1cc(-c2ccccc2)[nH]c1-c1nccc2ccccc12,41*,-2,15,-2,9,2,1,.
COc1ccccc1NS(=O)(=O)c1cc(NC(=O)c2cccs2)ccc1N1CCCC1,40*,-4,11,8,-3,3,63*,-2
COc1ccccc1NS(=O)(=O)c1cc(NC(=O)c2sccc2C)ccc1N1CCOCC1,-4,1,-32,5,6,-3,.,.
COc1cccc(/C=N/n2c(-c3n[nH]c4c3CCC4)n[nH]c2=S)c1O,66*,3,24,3,8,-4,82*,-12
CN(C)c1ccc(/C=N/Nc2cccc(C(=O)O)c2)cc1,47*,4,-4,-15,-13,2,27,.
SMILES,A3G deaminase,APJ ag,APJ antag,CXCR6 block,CCR6 antag,A3A deaminase,APOBEC3G confirm,UDG ctr A3G
CSc1nc2ccc(NC(=O)c3cc4ccccc4o3)cc2s1,-2,-2,-11,1,12,-4,.,.
CCCCCn1c(=O)c2ccccc2n2c(=S)[nH]nc12,43*,-1,8,5,6,-6,76*,-1
CC(C)=C(NC(=O)c1ccccc1)C(=O)Nc1ccc(C(=O)O)cc1,-4,-4,-2,3,18,-4,.,.
CCCCC[C@@H](C)N1C[C@H](COCc2ccccc2)Oc2cc(N3CC[C@H](N(C)C)C3)ccc2S1(=O)=O,.,.,.,3,.,.,.,.
CCN(CC)c1ccc(NC(=O)c2ccc(=O)[nH]c2)cc1S(=O)(=O)Nc1ccccc1OC,56*,-5,3,5,-2,-1,38*,-3
CC1(C(=O)Nc2cccc3cccnc23)CCN1C(=O)CC1CC1 (stereo unspecified),.,.,.,3,.,.,.,.
CCCn1c(=O)c2ccccc2n2c(=S)[nH]nc12,53*,-4,0,2,-2,-9,69*,2
CCc1cc(=O)oc2cc(C)c(CN3CCCCC3)c(O)c12,.,.,.,3,-7,.,.,.
COc1cccc(C(=O)NCc2n[nH]c(=S)n2-c2cccc(C)c2)c1,47*,1,-30,5,10,0,61*,-3
CC(/C=N/n1c(-c2ccccn2)n[nH]c1=S)=C\c1ccccc1,51*,-3,19,-1,14,2,37*,2
COc1ccccc1NS(=O)(=O)c1cc(NC(=O)c2cc[n+]([O-])cc2)ccc1N1CCCC1,44*,-3,16,3,13,2,34*,2
Cc1cc(C)nc(SSc2nc(C)cc(C)n2)n1,57*,-2,3,2,1,-4,83*,-2
CC(=O)c1sc2nsc(SCCN3CCOCC3)c2c1N,62*,4,-8,-6,-9,-1,59*,0
CCCCn1c(=O)c2ccccc2n2c(=S)[nH]nc12,40*,0,10,-23,17,-5,71*,1
NNc1cc(C(=O)O)ccc1Cl,40*,-3,-7,-10,-7,-3,20,-2
CNc1cnn(-c2ccc(C)cc2)c(=O)c1Sc1ccc(C)cc1,-17,-4,-10,2,8,-1,.,.
